What all share (assay type): functional
In assay [1] the test system is SW1573. As to the kind of experiment: Growth inhibition of human SW1573 cells after 48 hrs by SRB assay. Particulars: SW1573, 48 h. The method in brief: (§1)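 Cells from an academic source, kept in 25 cm² flasks in RPMI 1640 with 5% heat-inactivated fetal calf serum. Dosing began day 1 after plating, in triplicate at several dilutions across […]. Vehicle controls got DMSO 0.25% v/v. After 48 h exposure, cells were fixed with ice-cold 50% w/v TCA for 60 min at 4 °C and stained by SRB. OD was read at 492 nm, corrected for medium-only background, and GI50 was derived from dose-response data.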
Background: Sulforhodamine B stains cellular protein and so reports cell mass.

The test system of assay [2] is WiDr. As to the kind of experiment: Growth inhibition of human WiDr cells after 48 hrs by SRB assay. Put shortly: as §1
Assay [3] is described as follows: Growth inhibition of human HBL100 cells after 48 hrs by SRB assay. The conditions noted are these: HBL-100, 48 h. Put shortly: as §1
The subject of assay [4] is T47D. Put plainly: Growth inhibition of human T47D cells after 48 hrs by SRB assay. The method in brief: as §1
For assay [5], the system named is HeLa. Put plainly: Growth inhibition of human HeLa cells after 48 hrs by SRB assay. Put shortly:
as §1

The term GI50 denotes the concentration giving 50% growth inhibition. With `O=C(/C=C/C1CCCCC1)c1ccccc1`, the concentration for 50% growth inhibition (GI50) in assay [1] worked out at 10 µM; in assay [2] it was 21 µM; in assay [3] it was 18 µM; in assay [4] it was 15 µM; in assay [5], 21 µM.

For the compound `O=C(/C=C/c1ccc(Cl)cc1Cl)c1ccccc1`, the GI50 in assay [1] was 12 µM; in assay [2], 20 µM; in assay [3] it was 17 µM; in assay [4], 14 µM; in assay [5], 18 µM.

`COc1cc([C@@H]2c3cc4c(cc3[C@@H](O[C@@H]3O[C@@H]5CO[C@@H](C)O[C@H]5[C@H](O)[C@H]3O)[C@H]3COC(=O)[C@H]23)OCO4)cc(OC)c1O` [ETOPOSIDE]: the 50% growth inhibitory concentration (GI50) in assay [1] turned out to be 15 µM; in assay [2], 23 µM; in assay [3], 1.4 µM; in assay [4], 22 µM; in assay [5], 3.3 µM.

These data come from ChEMBL document CHEMBL3085652, “Synthesis and antiproliferative activity of α-branched α,β-unsaturated ketones” (2013).
